ChEMBL document CHEMBL1145382, “Novel ergopeptides as dual ligands for adenosine and dopamine receptors” (J Med Chem, 2007)
The source made the active and inactive calls. The calls are words filed in the database; no cut-off is given here. Non-standard residues stand in square brackets, D forms with d. Residues, ends and D or L forms follow the SMILES beside them. Phe(4-NO2) = N[C@@H](Cc1ccc([N+](=O)[O-])cc1)C(=O)O; Phe(4-F) = N[C@@H](Cc1ccc(F)cc1)C(=O)O; hCha = N[C@@H](CCC1CCCCC1)C(=O)O

Legend:
[1] = target: T1, Adenosine receptor A1 (Homo sapiens) (UniProt P30542); assay: Displacement of [3H]R-PIA from adenosine A1 receptor in lamb striatum membrane at 50 uM after 1 hr; format: cell membranes; conditions: Ovis aries, target entry is the homologue from another species
T1 sequence (whole entry): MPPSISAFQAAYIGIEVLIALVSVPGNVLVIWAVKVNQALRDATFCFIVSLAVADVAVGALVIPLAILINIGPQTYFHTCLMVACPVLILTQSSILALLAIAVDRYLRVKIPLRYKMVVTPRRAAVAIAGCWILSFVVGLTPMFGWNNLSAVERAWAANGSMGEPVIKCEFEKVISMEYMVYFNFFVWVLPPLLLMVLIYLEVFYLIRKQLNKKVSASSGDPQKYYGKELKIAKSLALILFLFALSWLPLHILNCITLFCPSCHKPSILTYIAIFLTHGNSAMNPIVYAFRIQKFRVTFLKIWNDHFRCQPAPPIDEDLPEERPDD
In short: (§1)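 Single-concentration screen at 50 µM ergopeptide on lamb striatal membranes (0.5 mg protein/mL), 22 °C, 50 mM Tris-HCl pH 7.4. Radioligands: [3H]SCH 23390 1.2 nM (D1), [3H]YM 09151-2 0.9 nM (D2), [3H]R-PIA 2.2 nM (A1, with MgCl2 and ADA), [3H]CGS 21680 20.1 nM (A2A, with MgCl2 and ADA). Specific binding displaced, after filtration and scintillation counting.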

[2] = target: D(2) dopamine receptor (Homo sapiens) (UniProt P14416); assay: Displacement of [3H]YM 09151-2 from dopamine D2 receptor in lamb striatum membrane at 50 uM after 2 hrs; format: cell membranes; conditions: Ovis aries, target entry is the homologue from another species; in short: as §1
[3] = target: D(1A) dopamine receptor (Homo sapiens) (UniProt P21728); assay: Displacement of [3H]SCH 23390 from dopamine D1 receptor in lamb striatum membrane at 50 uM after 1 hr; format: cell membranes; conditions: Ovis aries, target entry is the homologue from another species; in short: as §1
Adenosine receptor A2a [4] = target: T2, Adenosine receptor A2a (Homo sapiens, UniProt P29274); assay: Displacement of [3H]CGS 21680 from adenosine A2A receptor in lamb striatum membrane at 50 uM after 2 hrs; format: cell membranes; conditions: Ovis aries, target entry is the homologue from another species; in short: as §1
[5] = target: D(1A) dopamine receptor (Homo sapiens) (UniProt P21728); assay: Agonist activity at dopamine D1 receptor transfected in mouse L(tk-) cells assessed as stimulation of cAMP levels; format: functional, cell-based
In short: (§2)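 Mouse Ltk- fibroblasts cotransfected with human A1R and D1R, serum-starved 12-16 h. In HBSS with 50 µM zardaverine, then 50 µM ergopeptide, with or without 20 nM SKF or 50 µM SCH. 35 min total incubation. cAMP by competitive enzyme immunoassay. Three to six determinations, t test.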

[6] = target: D(2) dopamine receptor (Homo sapiens) (UniProt P14416); assay: Agonist activity at dopamine D2 receptor in SH-SY5Y cells assessed as inhibition of forskolin-activated intracellular cAMP production at 50 uM; format: functional, cell-based
In short: (§3)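 SH-SY5Y cells expressing human D2LR, preincubated 5-10 min at 22 °C with 5 µM ZM to block A2AR. Then 50 µM zardaverine, 10 µM forskolin, and 50 µM ergopeptide, with or without 150 nM quinpirole or 50 µM raclopride. 35 min total. cAMP by enzyme immunoassay. Three to six determinations, t test.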

[7] = target: T1, Adenosine receptor A1 (Homo sapiens); assay: Agonist activity at adenosine A1 receptor transfected in mouse L(tk-) cells assessed as decrease in forskolin-induced cAMP levels; format: functional, cell-based
In short: (§4)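 Mouse Ltk- fibroblasts cotransfected with human A1R and D1R, preincubated 5-10 min at 22 °C with 50 µM SCH to block D1R. Then 50 µM zardaverine, 10 µM forskolin, and 50 µM ergopeptide, with or without 20 nM R-PIA or 50 µM DPCPX. 35 min total. cAMP by enzyme immunoassay. Three to six determinations.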

[8] = target: D(1A) dopamine receptor (Homo sapiens) (UniProt P21728); assay: Antagonist activity at dopamine D1 receptor transfected in mouse L(tk-) cells assessed as inhibition of SKF-induced stimulation of forskolin-induced cAMP levels; format: functional, cell-based; in short: as §2
Adenosine receptor A2a [9] = target: T2, Adenosine receptor A2a; assay: Agonist activity at adenosine A2A receptor in SH-SY5Y cells assessed as CGS-induced intracellular cAMP production at 50 uM; format: functional, cell-based
In short: (§5)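 SH-SY5Y neuroblastoma cells, endogenous A2AR, stably carrying human D2LR. Serum-starved 12-16 h, in HBSS with 50 µM zardaverine for 10 min, then 50 µM ergopeptide, alone or with the A2AR agonist CGS. 35 min total incubation. cAMP by competitive enzyme immunoassay. Three to six determinations, Student's t test.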

Adenosine receptor A2a [10] = target: T2, Adenosine receptor A2a; assay: Displacement of [3H]CGS 21680 from adenosine A2A receptor in lamb striatum membrane after 2 hrs; format: cell membranes, Ovis aries; conditions: target entry is the homologue from another species
In short: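 Lamb striatal membranes (0.5 mg protein/mL), 22 °C, 50 mM Tris-HCl pH 7.4, with increasing ergopeptide concentrations. Conditions per receptor: D1 1.2 nM [3H]SCH 23390, 1 mM dopamine nonspecific. D2 0.9 nM [3H]YM 09151-2, 100 µM raclopride nonspecific. A1 2.2 nM [3H]R-PIA, 10 mM MgCl2, 0.2 U/mL ADA, 50 µM R-PIA nonspecific. A2A 20.1 nM [3H]CGS 21680, 10 mM MgCl2, 2 U/mL ADA, 1 mM CGS 21680 nonspecific. Filtration, scintillation counting. KD by nonlinear one- or two-site fit. Three to six determinations.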

[11] = target: T1, Adenosine receptor A1 (Homo sapiens); assay: Antagonist activity at adenosine A1 receptor transfected in mouse L(tk-) cells assessed as inhibition of R-PIA-induced decrease in forskolin-induced cAMP levels; format: functional, cell-based; in short: as §4
Adenosine receptor A2a [12] = target: T2, Adenosine receptor A2a; assay: Antagonist activity at adenosine A2A receptor in SH-SY5Y cells assessed as CGS-induced intracellular cAMP production at 50 uM; format: functional, cell-based; in short: as §5
[13] = target: D(2) dopamine receptor (Homo sapiens) (UniProt P14416); assay: Antagonist activity at dopamine D2 receptor in SH-SY5Y cells assessed as effect on forskolin-activated intracellular cAMP production at 50 uM; format: functional, cell-based; in short: as §3

Chain of D(2) dopamine receptor (Homo sapiens) (P14416 whole entry): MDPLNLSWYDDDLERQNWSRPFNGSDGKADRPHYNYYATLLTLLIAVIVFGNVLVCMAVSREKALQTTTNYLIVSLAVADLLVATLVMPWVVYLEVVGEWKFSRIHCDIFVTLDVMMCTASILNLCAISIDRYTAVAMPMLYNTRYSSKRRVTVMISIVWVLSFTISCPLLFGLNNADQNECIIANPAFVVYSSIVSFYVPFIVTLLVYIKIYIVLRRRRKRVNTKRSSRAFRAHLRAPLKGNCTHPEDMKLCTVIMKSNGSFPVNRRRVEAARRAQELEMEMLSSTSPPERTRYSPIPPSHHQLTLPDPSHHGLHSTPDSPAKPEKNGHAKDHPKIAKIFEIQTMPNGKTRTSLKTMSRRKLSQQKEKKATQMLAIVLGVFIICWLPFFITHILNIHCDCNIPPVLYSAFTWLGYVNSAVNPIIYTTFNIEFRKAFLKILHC
Chain of D(1A) dopamine receptor (Homo sapiens) (P21728 whole entry): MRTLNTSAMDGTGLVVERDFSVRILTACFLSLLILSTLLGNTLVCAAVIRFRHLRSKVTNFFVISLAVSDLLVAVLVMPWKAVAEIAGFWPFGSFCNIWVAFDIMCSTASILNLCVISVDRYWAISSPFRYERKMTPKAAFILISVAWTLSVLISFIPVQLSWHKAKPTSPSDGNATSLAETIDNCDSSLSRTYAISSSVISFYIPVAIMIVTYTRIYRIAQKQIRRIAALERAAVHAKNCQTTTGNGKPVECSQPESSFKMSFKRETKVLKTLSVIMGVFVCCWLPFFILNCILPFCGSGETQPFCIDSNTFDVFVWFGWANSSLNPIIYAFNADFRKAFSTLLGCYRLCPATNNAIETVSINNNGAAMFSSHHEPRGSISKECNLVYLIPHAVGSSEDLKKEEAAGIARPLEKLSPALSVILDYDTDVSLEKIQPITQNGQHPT
T2 sequence (P29274 whole entry): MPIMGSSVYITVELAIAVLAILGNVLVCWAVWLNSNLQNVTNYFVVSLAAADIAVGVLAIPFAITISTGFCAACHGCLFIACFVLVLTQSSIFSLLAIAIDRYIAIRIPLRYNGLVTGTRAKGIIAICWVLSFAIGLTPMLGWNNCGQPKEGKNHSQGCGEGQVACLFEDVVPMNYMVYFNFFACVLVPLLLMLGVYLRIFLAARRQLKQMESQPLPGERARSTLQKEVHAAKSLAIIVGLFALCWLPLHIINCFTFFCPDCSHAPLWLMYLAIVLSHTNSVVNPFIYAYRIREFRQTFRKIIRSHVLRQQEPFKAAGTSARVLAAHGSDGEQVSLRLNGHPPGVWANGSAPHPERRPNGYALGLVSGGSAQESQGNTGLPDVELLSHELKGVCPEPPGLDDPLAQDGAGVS

Row | SMILES | Activity [1] | Activity [2] | Activity [3] | Activity (Adenosine receptor A2a [4]) | Activity [5] | Activity [6] | Activity [7] | Activity [8] | Activity (Adenosine receptor A2a [9]) | Kd (Adenosine receptor A2a [10]) | Activity [11] | Activity (Adenosine receptor A2a [12]) | Activity [13]
1 | CC(=O)N[C@H](C(=O)N[C@@H](CCC1CCCCC1)C(=O)N1CCCC(C(N)=O)C1)C(C)C (stereo partly specified) | < 40% | < 40% | < 40% | < 40% | – | – | – | – | – | – | – | – | –
2 | CC(=O)N[C@H](C(=O)N[C@@H](CCC1CCCCC1)C(=O)N1c2ccccc2C[C@H]1C(N)=O)C(C)C | < 40% | < 40% | < 40% | < 40% | – | – | – | – | – | – | – | – | –
3 | CN1C[C@H](C(=O)N[C@@H](CCC2CCCCC2)C(=O)N[C@@H](Cc2ccc(F)cc2)C(=O)N2CCC[C@H]2C(N)=O)C=C2c3cccc4[nH]cc(c34)C[C@H]21 | < 40% | < 40% | < 40% | < 40% | Active | Active | inactive | inactive | inactive | 33 µM | Active | – | –
4 | CN1C[C@H](C(N)=O)C=C2c3cccc4[nH]cc(c34)C[C@H]21 | < 40% | < 40% | < 40% | < 40% | – | – | – | – | – | – | – | – | –
5 | CC(=O)N[C@H](C(=O)N[C@@H](Cc1ccc(F)cc1)C(=O)N1CCC[C@H]1C(N)=O)C(C)C (Ac-Val-[Phe(4-F)]-Pro-NH2) | < 40% | < 40% | < 40% | < 40% | – | – | – | – | – | – | – | – | –
6 | CC(C)[C@H](NC(=O)[C@H](CCC1CCCCC1)NC(=O)[C@@H]1C=C2c3cccc4[nH]cc(c34)C[C@H]2N(C)C1)C(=O)N1CCC[C@H]1C(N)=O | < 40% | < 40% | < 40% | < 40% | Active | Active | inactive | inactive | inactive | – | Active | Active | –
7 | CC(C)[C@H](NC(=O)[C@H]1C=C2c3cccc4[nH]cc(c34)C[C@H]2N(C)C1)C(=O)N[C@@H](Cc1ccc([N+](=O)[O-])cc1)C(=O)N1CCC[C@H]1C(N)=O | < 40% | < 40% | < 40% | < 40% | Active | Active | inactive | inactive | inactive | – | Active | Active | –
8 | CC(=O)N[C@@H](Cc1ccc([N+](=O)[O-])cc1)C(=O)N[C@@H](CCC1CCCCC1)C(=O)N1CCCC(C(N)=O)C1 (stereo partly specified) | < 40% | < 40% | < 40% | < 40% | – | – | – | – | – | – | – | – | –
9 | CC(=O)N[C@@H](Cc1ccc([N+](=O)[O-])cc1)C(=O)N[C@H](C(=O)N1c2ccccc2C[C@H]1C(N)=O)C(C)C | < 40% | < 40% | < 40% | < 40% | – | – | – | – | – | – | – | – | –
10 | CC(=O)N[C@H](C(=O)N[C@@H](Cc1ccc([N+](=O)[O-])cc1)C(=O)N1CCC[C@H]1C(N)=O)C(C)C (Ac-Val-[Phe(4-NO2)]-Pro-NH2) | < 40% | < 40% | < 40% | < 40% | – | – | – | – | – | – | – | – | –
11 | CN1C[C@H](C(=O)N[C@@H](Cc2ccc([N+](=O)[O-])cc2)C(=O)N[C@@H](Cc2ccc(F)cc2)C(=O)N2CCCC(C(N)=O)C2)C=C2c3cccc4[nH]cc(c34)C[C@H]21 (stereo partly specified) | < 40% | < 40% | < 40% | < 40% | Active | Active | inactive | inactive | inactive | – | Active | Active | –
12 | CC(=O)N[C@@H](Cc1ccc([N+](=O)[O-])cc1)C(=O)N[C@@H](Cc1ccc(F)cc1)C(=O)N1CCCC(C(N)=O)C1 (stereo partly specified) | < 40% | < 40% | < 40% | < 40% | – | – | – | – | – | – | – | – | –
13 | CC(C)[C@H](NC(=O)[C@@H]1C=C2c3cccc4[nH]cc(c34)C[C@H]2N(C)C1)C(=O)N[C@@H](CCC1CCCCC1)C(=O)N1c2ccccc2C[C@H]1C(N)=O | < 40% | < 40% | < 40% | < 40% | Active | – | inactive | inactive | inactive | 25 µM | Active | – | Active
14 | CC(C)[C@H](NC(=O)[C@@H]1C=C2c3cccc4[nH]cc(c34)C[C@H]2N(C)C1)C(=O)N[C@@H](Cc1ccc(F)cc1)C(=O)N1CCC[C@H]1C(N)=O | < 40% | < 40% | < 40% | < 40% | Active | – | inactive | inactive | inactive | – | Active | – | Active
15 | CC(C)[C@H](NC(=O)[C@H](Cc1ccc([N+](=O)[O-])cc1)NC(=O)[C@@H]1C=C2c3cccc4[nH]cc(c34)C[C@H]2N(C)C1)C(=O)N1c2ccccc2C[C@H]1C(N)=O | < 40% | < 40% | < 40% | < 40% | Active | Active | inactive | inactive | inactive | – | Active | – | –
16 | CC(C)[C@H](NC(=O)[C@@H]1C=C2c3cccc4[nH]cc(c34)C[C@H]2N(C)C1)C(=O)N[C@@H](Cc1ccc([N+](=O)[O-])cc1)C(=O)N1CCC[C@H]1C(N)=O | < 40% | < 40% | < 40% | < 40% | Active | Active | inactive | inactive | inactive | – | Active | Active | –
17 | CN1C[C@H](C(=O)N[C@@H](Cc2ccc([N+](=O)[O-])cc2)C(=O)N[C@@H](CCC2CCCCC2)C(=O)N2CCCC(C(N)=O)C2)C=C2c3cccc4[nH]cc(c34)C[C@H]21 (stereo partly specified) | < 40% | < 40% | < 40% | < 40% | Active | Active | inactive | inactive | inactive | – | Active | – | –
18 | CC(=O)N[C@@H](CCC1CCCCC1)C(=O)N[C@@H](Cc1ccc(F)cc1)C(=O)N1CCC[C@H]1C(N)=O (Ac-[hCha]-[Phe(4-F)]-Pro-NH2) | < 40% | < 40% | < 40% | < 40% | – | – | – | – | – | – | – | – | –
19 | CC(=O)N[C@@H](CCC1CCCCC1)C(=O)N[C@H](C(=O)N1CCC[C@H]1C(N)=O)C(C)C (Ac-[hCha]-Val-Pro-NH2) | < 40% | < 40% | < 40% | < 40% | – | – | – | – | – | – | – | – | –
